# pEC50, pIC50: −log10 of the molar value.
# Columns and labels:
# [1] = system: HL-60; assay: Induction of cell differentiation in human HL60 cells assessed as superoxide anion production after 4 days by NBT reduction assay; type: functional, cell-based; conditions: HL-60, 96 h
# Method in brief: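 Cells diluted to 10^5/mL and recovered overnight were exposed 4 days to samples (0.1% v/v DMSO final). Cell suspension (10^6 cells) was mixed 1:1 with NBT 2 mg/mL plus TPA 1 μg/mL in PBS and held 1 h at 37 °C. Formazan-positive cells were counted microscopically among >200 cells. EC50 from 5–7 concentrations in duplicate; 1α,25-dihydroxyvitamin D3 served as reference.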
# [2] = system: HL-60; assay: Antiproliferative activity against human HL60 cells assessed as inhibition of [3H]thymidine incorporation after 4 days by liquid scintillation counter; type: functional, cell-based
# Method in brief: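 HL-60 cells in log phase diluted to 10^5 cells/mL, preincubated 18 h, then exposed to samples in DMSO (final 0.1% v/v; DMSO-only controls) for 4 days. Cells then pulsed with [3H]thymidine (0.5 μCi/mL, 65 Ci/mmol) for 18 h at 37 °C, 5% CO2, harvested onto glass fiber filters, scintillation counted; incorporation per 10^6 cells as % of DMSO control. IC50 from 5–7 concentrations in duplicate.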
# [3] = Inhibition of DMBA-induced preneoplastic lesion formation in a BALB/c mouse mammary organ culture at 2 uM pretreated for 10 days before DMBA-challenge measured after 14 days; type: functional; conditions: Mammary gland
# Method in brief: (§1)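 Female BALB/c mice, 4 weeks old, primed 9 days with estradiol 1 μg plus progesterone 1 mg. Thoracic glands were cultured 10 days with insulin, prolactin, aldosterone and hydrocortisone plus test agent at 2 μM. DMBA 2 μg/mL was given for 24 h on day 3. Regression followed for 14 days in insulin alone. Glands were formalin-fixed and alum carmine-stained. Lesion incidence gave % inhibition versus DMBA control. Toxicity was scored as duct dilation or amorphous disintegration.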
# [4] = system: HL-60; assay: Cytotoxicity against human HL60 cells assessed as loss of membrane integrity after 4 days by trypan blue exclusion assay; type: functional, cell-based; conditions: HL-60, 96 h
# Method in brief: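 After 18 h recovery at 10^5 cells/mL, HL-60 cells were treated 4 days with samples (final DMSO 0.1% v/v). Cells were mixed 1:4 with trypan blue (0.2% w/v in PBS), held at least 5 min at room temperature and counted by hemocytometer. Viability was taken from duplicate samples; IC50 from 5–7 concentrations in duplicate.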
# [5] = Toxicity in BALB/c mouse mammary organ culture assessed as morphological changes in mammary gland at 2 uM after 10 days; type: tissue-based; conditions: ex_vivo, 240 h; method in brief: as §1
# [6] = system: HL-60; assay: Selectivity index, ratio of cytotoxic IC50 to antiproliferative IC50 for human HL60 cells; type: functional
# Method in brief: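 Index = cytotoxic IC50 (trypan blue, 4-day HL-60 exposure) divided by antiproliferative IC50 ([3H]thymidine incorporation), each from dose–response with at least five points.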
SMILES,pEC50 [1],pIC50 [2],inhibition at 2 µM [3] [%],pIC50 [4],Activity [5],Ratio IC50 [6]
"CC1=CC(=O)[C@@H](O)[C@]2(C)[C@H]3C4(O)OC[C@@]35[C@@H](C[C@@H]12)OC(=O)C[C@H]5[C@@H](C)[C@H]4O (single isomer, unassigned) [CHAPARRINONE]",5.62,5.92,25,5.30,Non-toxic,4.3
CC1=CC(=O)[C@@H](O)[C@@]2(C)[C@H]1CC[C@@]13CO[C@]4(C)[C@@H]1C(=O)O[C@H]4[C@H](O)[C@@H]32 [SAMADERIN B],6.00,6.40,0,< 5.70,Non-toxic,>6
COC(=O)[C@@]12OC[C@]34[C@H]([C@@H](O)[C@@H]1O)[C@@]1(C)CC(=O)C(O)=C(C)[C@@H]1C[C@H]3OC(=O)[C@H](OC(=O)/C=C(\C)C(C)C)[C@@H]24 [BRUCEANTIN],7.70,7.40,70,7.40,Non-toxic,1
CCC(CC)(CO)C(=O)O[C@H]1C(=O)O[C@@H]2C[C@H]3C(C)=CC(=O)[C@@H](O)[C@]3(C)[C@H]3[C@]4(O)OC[C@]32[C@@H]1[C@@H](C)[C@H]4O,6.30,6.82,70,6.02,Non-toxic,6.5

# More lines, in order of rising pEC50 [1], values ahead:
pEC50 [1],SMILES,pIC50 [2],inhibition at 2 µM [3] [%],pIC50 [4],Activity [5],Ratio IC50 [6]
6.85,CC1=CC(=O)[C@@H](O)[C@]2(C)[C@H]3[C@]4(O)OC[C@]35[C@H]([C@@H](C)[C@H]4O)[C@@H](OC(=O)CC3(O)CCC3)C(=O)O[C@@H]5C[C@@H]12,6.59,33,6.55,Non-toxic,1.1
7.26,CC1=CC(=O)[C@@H](O)[C@]2(C)[C@H]3[C@]4(O)OC[C@]35[C@H]([C@@H](C)[C@H]4O)[C@@H](OC(=O)CC(C(C)C)C(C)C)C(=O)O[C@@H]5C[C@@H]12,7.12,40,6.82,Non-toxic,2
7.72,CC[C@](O)(CC(=O)O[C@H]1C(=O)O[C@@H]2C[C@H]3C(C)=CC(=O)[C@@H](O)[C@]3(C)[C@H]3[C@]4(O)OC[C@]32[C@@H]1[C@@H](C)[C@H]4O)C(C)C,8.05,44,7.89,Non-toxic,1.5
